Data on 98 molecules can be found in ChEMBL document CHEMBL4513216, “Probing the Open Global Health Chemical Diversity Library for Multistage-Active Starting Points for Next-Generation Antimalarials” (ACS Infect Dis, 2020).

The structures appear in SMILES notation.

This data set is described as follows: Toxicity liver stage against HepG2, at 10uM. The data set is classed as cell-based. On the set-up: test concentration 10 uM, cell line HepG2-A16-CD81EGFP. As to conditions: human, HepG2-A16-CD81EGFP cells; read-out: INHIBITION
The essentials:
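Uninfected HepG2-A16-CD81EGFP cells, 3 × 10^3 per well, 1536-well, plated on prespotted compound at 10 μM final, parasite-free screening media added to match infected plates; puromycin 10 μM positive, DMSO 0.5% negative; run in parallel with 48 h PbLuc assay at 37 °C, 5% CO2; viability by CellTiter-Glo luminescence, normalized to controls.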
Take `COC1(CNC(=O)CCCc2ccccc2)CCSC1` (stereo not drawn): the cytotoxicity at 10 µM amounted to 4.68%.
Take `COc1ccccc1NCC(=O)NCc1ccc(-c2ccn[nH]2)cc1`: the cytotoxicity at 10 µM was -1.99%.
As for `c1cncc(-c2noc(CNCC3CCCN3c3cccnn3)n2)c1` (stereo not drawn), the cytotoxicity at 10 µM was -4.6%.
As to `CN1CCN(C)C(c2nnc3ccc(C(=O)N4CCOCC4)cn23)C1` (stereo not drawn), the cytotoxicity at 10 µM is -130%.
The figure for `CC1c2cc(F)ccc2CCN1CCCS(=O)(=O)C(C)C` (stereo not drawn) is 9.15%.
Take `CCS(=O)(=O)N1Cc2c(Cn3ccnc3)nn(C)c2C1`: the cytotoxicity at 10 µM is -2.85%.
Turning to `CC(=O)N1CCC(c2ccnc(Nc3cc(C(F)(F)F)ccn3)n2)C1` (stereo not drawn), the cytotoxicity at 10 µM was determined as 11%.
The result for `CC(C)c1nc2c(n1C)CCN(CCCc1nc3ccccc3o1)C2` reads 2.07%.
As for `CC(C)c1nnc2n1CCN(C(=O)c1cn(-c3ccccc3)nn1)C2`, the cytotoxicity at 10 µM is -144%.
The result for `CC(NC(=O)CCOc1cccc(F)c1)c1nnc2n1CCC2` (stereo not drawn) reads -14.1%.
As to `Cc1ccccc1C1(C(=O)NCCN(C)C)CCOCC1`, the cytotoxicity at 10 µM is -1.95%.
Regarding `COc1ccccc1N1CCN(C(=O)CSC(C)C)C(C)C1` (stereo not drawn), the cytotoxicity at 10 µM was -3.97%.
On to `O=C(NCCCO)c1cnc(-c2ccccc2)nc1O`, for which the cytotoxicity at 10 µM is -7.11%.
With `CC(C)N1CCC(c2n[nH]cc2S(C)(=O)=O)CC1`, the cytotoxicity at 10 µM was -7.22%.
The result for `O=C(CCc1nc(C2CC2)no1)c1ccc2c(c1)OCCO2` reads -7.04%; that for `Cc1nc(C2CCN(S(=O)(=O)c3ccc(Cl)cc3)CC2)n[nH]1`, 10.6%.
The figure for `Cc1ccccc1CN1CCN(c2ncnc3c2NC(=O)CN3)CC1` is 6.78%.
The result for `CC1CCN(c2ccc(CNC(=O)NCCn3ccnc3)cn2)CC1` reads -9.48%; that for `Cc1ccsc1C(=O)N1CCc2ncc(CN3CCCC3)n2CC1`, -111%.
For the molecule `CC1(C(=O)NC2CCCC2)CN(c2cnccn2)CCO1` (stereo not drawn), the cytotoxicity at 10 µM is -33.9%.
On to `COCCN(CCOC)Cc1nc2c(cnn2C)c(=O)[nH]1`, for which the cytotoxicity at 10 µM was -9.73%.
Consider `COCCOc1cc(C)ccc1NC(=O)N(C)Cc1cnn(C)c1`, for which the cytotoxicity at 10 µM is -9.5%.
In the case of `CO[C@@H]1CCN(Cc2ccoc2)[C@H]1Cc1ccccc1`, the cytotoxicity at 10 µM was determined as 7.46%.
The result for `COC(=O)C(C)CN(C)S(=O)(=O)c1c(Br)cc2[nH]c(=O)oc2c1Cl` (stereo not drawn) reads 8.73%; that for `c1cc(CN2C[C@H](OCC3CCOCC3)[C@H]3COC[C@H]32)cs1`, 9.86%.
The result for `CCc1nc(CN(C(C)=O)C2CCN(CCc3cccs3)C2)no1` (stereo not drawn) reads -4.62%.
As for `CCN1CCOC(CNc2nccc(C(F)(F)F)n2)C1` (stereo not drawn), the cytotoxicity at 10 µM came out at 5.31%.
Consider `COc1ccc(-c2cnc(N(C)C)nc2C2CNCCO2)cc1` (stereo not drawn), for which the cytotoxicity at 10 µM is -1.4%.
The result for `O=C(c1cscn1)N1CCC(O)(Cn2ccc3ccncc32)CC1` reads -18.2%; that for `COc1ccc2c(ccn2CCN)c1`, -0.73%; that for `COc1ccc(-c2nccc(C3CCCN3C)n2)cc1` (stereo not drawn), 9.97%.
`Cc1cc(CN(C)C(=O)NC2CCN(S(C)(=O)=O)CC2)no1`: the cytotoxicity at 10 µM worked out at 3.25%.
The result for `Cc1nc(CN2C[C@@H]3CN(C(=O)Cc4ccccn4)C[C@@H]3C2)cs1` reads -106%; that for `COCCC1(CNC(=O)NCC2CCCN(C)C2)CCCC1` (stereo not drawn), 0.131%.
In the case of `COCCn1c(C(=O)NCc2n[nH]c(C)n2)cc2ccccc21`, the cytotoxicity at 10 µM was -3.83%.
As to `CN1CC[C@@H]2[C@@H](CO[C@H]2CNC(=O)c2nccn2C)C1`, the cytotoxicity at 10 µM is -113%.
For the molecule `CCNC(=O)c1ccnc(CC2COc3c(cccc3OC)C2)c1` (stereo not drawn), the cytotoxicity at 10 µM was determined as 0.441%.
As to `Cc1ccc2nc(C(=O)N(C)[C@@H]3CC[C@@H](N4CCCC4)[C@@H]3O)cn2c1`, the cytotoxicity at 10 µM is 1.67%.
The result for `Cn1nnc2c(N3CC(C(=O)NCCC4=CCCCC4)C3)ncnc21` reads 8.41%.
The result for `Cc1ncc2c(c1CNC(=O)C1(C)CCCO1)CCNC2` (stereo not drawn) reads -45.6%; that for `CCC(=O)N1CCC2(CC1)c1nc[nH]c1CCN2S(C)(=O)=O`, -11.4%.
In the case of `Cc1nccn1CCC1CCCCN1Cc1ccc(O)cc1Cl` (stereo not drawn), the cytotoxicity at 10 µM is -4.23%.
The figure for `Cc1ccoc1C1=NNC(=CN2CCn3c(nnc3C(C)C)C2)O1` is -13.1%; for `Cc1cc2ncn(C(=O)N3CCCCC3)c2cc1C` it is 10.3%.
Take `OCC1(O)CCCN(Cc2noc(-c3ccccc3)n2)C1` (stereo not drawn): the cytotoxicity at 10 µM is -4.76%.
The figure for `Cc1nc(CNCC2CCCN2c2cccnn2)cs1` (stereo not drawn) is -6.26%; for `Cc1nc(CN2CCCC(NCc3ccc4c(c3)CCO4)C2)no1` (stereo not drawn) it is -3.61%.
On to `CC(NC(=O)CNc1cc2c(cc1Cl)NC(=O)CO2)c1ccco1` (stereo not drawn), for which the cytotoxicity at 10 µM is -0.0162%.
`CCc1ncc2c(n1)CN(C(=O)c1c(C)[nH]c3c1C(=O)CCC3)C2`: the cytotoxicity at 10 µM was -45.8%.
In the case of `CC1CCCN(Cc2c(C3CC3)[nH]c3ncccc23)C1` (stereo not drawn), the cytotoxicity at 10 µM was -34.1%.
Take `Cc1cnn(CC2CCCN2C(=O)c2cccnc2-n2cncn2)c1` (stereo not drawn): the cytotoxicity at 10 µM is -3.29%.
Turning to `O=C(Nc1nncs1)N1CCCN(C2CCCC2)CC1`, the cytotoxicity at 10 µM was -4.31%.
On to `CC(C)(C)NC(=O)CNc1ccc(Br)cn1`, for which the cytotoxicity at 10 µM is -2.81%.
As to `Fc1cccc(Cl)c1CNCc1ccccn1`, the cytotoxicity at 10 µM is -2.25%.
On to `O=C(NCc1cccnc1)C1CN(c2cnc3ccccc3n2)CCN1` (stereo not drawn), for which the cytotoxicity at 10 µM is -48.9%.
The result for `Cc1ccc(CN2CCN(Cc3cc(C)n[nH]3)CC2CCO)cc1` (stereo not drawn) reads 1.13%; that for `Cc1ccc(O[C@@H]2C[C@H]3CN(C(=O)Cc4ccccn4)CCN3C2)cc1`, -59%.
Take `c1ccc(NCc2ccsc2)c(Cn2cncn2)c1`: the cytotoxicity at 10 µM worked out at 1.42%.
As for `COCCC(=O)N(C)CCC1=CCN(C)CC1`, the cytotoxicity at 10 µM is -6.93%.
`Cn1nc(C(=O)NCc2cccs2)c2c1CCS(=O)(=O)C2`: the cytotoxicity at 10 µM was -0.328%.
Turning to `O=C(CN1CCOCC1)N1CCC(c2cc(N3CCCC3)ncn2)CC1`, the cytotoxicity at 10 µM worked out at 3.6%.
In the case of `Cc1cc(CC(=O)N2CCN(C)[C@@H]3CS(=O)(=O)C[C@@H]32)ccc1F`, the cytotoxicity at 10 µM was -3.89%.
For `CC(C)c1nc(CN2CCN(C(=O)CN3CCOCC3)CC2)no1`, the cytotoxicity at 10 µM was -7.8%.
For `CN(Cc1ncnn1C)C(=O)CCn1ccc2ccccc21`, the cytotoxicity at 10 µM is 1.16%.
As to `CC(C)N(C)C(=O)c1coc(CN2CCN(c3ccccc3F)CC2)n1`, the cytotoxicity at 10 µM worked out at 7.31%.
Regarding `COc1ccc(SC(C)C(=O)N2CCC(C(=O)N3CCCC3)CC2)cc1` (stereo not drawn), the cytotoxicity at 10 µM worked out at 1.03%.
Turning to `Cc1nc(C)n(CC2CCCN2Cc2nc3ccccc3s2)n1` (stereo not drawn), the cytotoxicity at 10 µM is -6.25%.
Turning to `O=C1CC(c2ccc(Cl)c(Cl)c2)c2c(n3ccsc3nc2=O)N1` (stereo not drawn), the cytotoxicity at 10 µM is -0.839%.
In the case of `Cc1ccc(-c2nc(CN3CCN(CC(=O)N(C)C)CC3)cs2)o1`, the cytotoxicity at 10 µM is -22%.
Turning to `O=S(=O)(NCCn1ccc(-c2ccccn2)n1)C1CC1`, the cytotoxicity at 10 µM was -1.04%.
Consider `Cc1ccc(CN2CCO[C@H]3[C@@H](OCc4cccnc4)CC[C@@H]32)o1`, for which the cytotoxicity at 10 µM was -0.58%.
For `Cc1cc(C)n(C2CN(CC(O)COc3ccc(F)cc3)C2)n1` (stereo not drawn), the cytotoxicity at 10 µM was -10.5%.
With `COCCN1CCc2cc(C(=O)NC(C)C)c(NCC(C)C)nc2CC1`, the cytotoxicity at 10 µM is -163%.
Regarding `CSCC(=O)N1C[C@@H]2CC[C@H]1CN(Cc1ccccc1)C2`, the cytotoxicity at 10 µM was -14.9%.
The result for `CC(=O)N1CCC(CCNC(C)c2cc(F)cc(F)c2)CC1` (stereo not drawn) reads -0.988%; that for `Cc1ccccc1-n1cc(C2=CCN(CCN3CCOCC3)CC2)cn1`, -5.06%.
As to `O=S(=O)(c1cncc(F)c1)N1CCSC2(CCCCC2)C1`, the cytotoxicity at 10 µM amounted to 9.48%.
For `c1cnc(N2CCCC(c3cc4cccnc4[nH]3)C2)nc1` (stereo not drawn), the cytotoxicity at 10 µM was -9.42%.
The result for `COC(=O)c1sccc1S(=O)(=O)NCCC(O)c1ccoc1` (stereo not drawn) reads -2.64%; that for `CCn1c(CN(C)C)nnc1C1CCN(c2nccc(NC)n2)CC1`, 7.36%; that for `Cc1nc(CN2CCN(c3ncnc4ccccc34)CC2)no1`, 61.5%.
The figure for `CN(C)c1ncccc1CN1CCOC(C(=O)Nc2ccccc2)C1` (stereo not drawn) is -29.7%; for `CCOCC(=O)N1Cc2nccn2CC(CN(C)C)C1` (stereo not drawn) it is -124%; for `COc1ccc(C(=O)NS(=O)(=O)c2ccc(C#N)cc2C(F)(F)F)cc1` it is -10.5%.
With `CCOc1ccc(CN2CCN(C(=O)c3cc(C4CC4)[nH]n3)CC2)cc1`, the cytotoxicity at 10 µM was 36.1%.
Take `Cc1ccc(CN(C)C(=O)CN2CCCC(Cn3cncn3)C2)o1` (stereo not drawn): the cytotoxicity at 10 µM was -24.4%.
For the molecule `CCOc1ccc2nc(CN3CCC(CN)C3)ccc2c1` (stereo not drawn), the cytotoxicity at 10 µM is -7.41%.
For the molecule `O=C1N(Cc2cccnc2)CCC12CCCNC2` (stereo not drawn), the cytotoxicity at 10 µM came to 3.52%.
For the molecule `O=C(CC1CCCC1)N1C[C@@H]2CCN(c3cccnc3)C[C@@H]2C1`, the cytotoxicity at 10 µM is 4.24%.
In the case of `COc1cc(OC)cc(C(=O)Nc2ncnc3c2CCC3)c1`, the cytotoxicity at 10 µM is -179%.
On to `O=C(c1ccc(-n2ccnc2)nc1)N1CCCC(n2cccn2)C1` (stereo not drawn), for which the cytotoxicity at 10 µM is -5.13%.
On to `COc1ccc(CC2CN(C(=O)c3ocnc3C)CCO2)cc1` (stereo not drawn), for which the cytotoxicity at 10 µM worked out at 11.4%.
On to `O=C(CSc1ccncc1)N1C[C@@H]2CC[C@H]1CN(Cc1cccnc1)C2`, for which the cytotoxicity at 10 µM worked out at 4.66%.
For `CC(C)C(CCO)NC(=O)Nc1cc(F)ccc1-n1cccn1` (stereo not drawn), the cytotoxicity at 10 µM is -4.06%.
The result for `CCN(CC(O)c1ccc(C)cc1)C(=O)NC(C)C` (stereo not drawn) reads -7.74%; that for `Cc1ccc(CC(=O)N2CCCC(c3nccs3)C2)cn1` (stereo not drawn), -2.01%.
Turning to `O=C(c1cc2c(s1)CCN2C(=O)C1CC1)N1CCCC1`, the cytotoxicity at 10 µM was 2.62%.
The result for `NCCc1cc(N2CCOCC2)nc(NC2CC2)n1` reads 0.881%.
